Measured values as given in the EternaBench riboswitch data.

Tested on: MS2 coat protein
Test: apparent Kd, MS2 coat protein; higher = weaker binding; RNA-MaP array; FMN 200 µM where present
Summary of the method: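 Green signal was scaled to red-channel RNA signal and control-cluster median Fmax, and the apparent Kd was taken as the median of filtered per-cluster binding-curve fits. The binding series used SNAP-549-labelled MS2 coat protein from 0.7 or 1.5 nM, doubling to 3 µM, on designs transcribed by stalled E. coli RNA polymerase on Illumina sequencing-chip clusters. Each series ran without and then with constant ligand in 100 mM Tris-HCl pH 7.5, 80 mM KCl, 4 mM MgCl2, BSA, DTT, yeast tRNA and Tween-20.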

[1] = designed as: OFF switch for flavin mononucleotide, no ligand
[2] = ligand present: flavin mononucleotide, designed as: OFF switch for flavin mononucleotide
[3] = designed as: ON switch for flavin mononucleotide, no ligand
[4] = ligand present: flavin mononucleotide, designed as: ON switch for flavin mononucleotide

Row | Sequence | apparent Kd [1] [nM] | apparent Kd [2] [nM] | apparent Kd [3] [nM] | apparent Kd [4] [nM]
1 | UAACUGCAGAAGAUAAUAAUGAAUACAUGAGGAUCACCCAUGUAGGAUAUCGUCAGGAAUACUGACGAGAAGGACAUACUGCAG | 14.1 | 16.9 | – | –
2 | UAAUAAAGUGUGAGGAUAUGCUGGUCCUUGGAUCAGCAGAAGGCACAUGAGGAUCACCCAUGUAAUAUAUAAAU | 97.2 | 292 | – | –
3 | UAAUAAUAAUAAUAGCAGAUUACAUGAGGAUCACCCAUGUAUAAGGAUAUCGUCAGGAAUACUGACGAGAAGGUAUACAACUGC | 18.9 | 25.7 | – | –
4 | UAAUAGUGAGGAUAUACAGAAUCUGGGUCCCGCGUGUUGAGACAUGAGGAUCACCCAUGUAGAAGGCACAAAAU | 108 | 42.5 | – | –
5 | UAAUAUUUAUAAUAUUAUUACAUUAGAAGGCUAGACAUGUGGAUACAUGAGGAUCACCCAUGUAUAGAGGAUAUAGACAUAUAU | 29.5 | 79.9 | – | –
6 | UAAUGUGACAUGAGGAUCACCCAUGUAGACAUGGGAAGGUCGUAGGAUAUGCUGAUGAUUUUUUUGCAGAAGGACGUCAAGGAG | – | – | 268 | 138
7 | UAAUUACAUGAGGAUCACCCAUGUGAGGAUAUGUCCAUAUUCGGCAAAUCGGAUAUGGACAGAAGGCACACCGG | 56.3 | 141 | – | –
8 | UAAUUGUGAGGAUAUCAGGUGUGCUAGCGUACUGGUACAUCUGAGAAGGCACAUGAGGAUCACCCAUGUUCCUU | 13.8 | 37.6 | – | –
9 | UACAGACAUGAGGAUCACCCAUGUGAGGAUAUCCAUAACGAUAUUACAAGUAUGACAGGGAGAAGGCACAGCAA | 41.3 | 52 | – | –
10 | UACAGACAUGAGGAUCACCCAUGUGAGGAUAUCGAUAACAAUAAAAUAAUAUAAACAACGAGAAGGCACAGCAU | 57.4 | 73 | – | –
11 | UACAUGAGGAUCACCCAUGUUUUGUCGUGUAUGGUAUUUAUCUAGGAUAUCAAUUUAAUUAUUUAUGAGAAGGAGAAUAUUAAU | 39.6 | 33.1 | – | –
12 | UACAUGUGAGGAUAUUAGAUCGCUAACUGGCGGGAGCGAUCUGAGAAGGCACAUGAGGAUCACCCAUGUGUCGU | 16.9 | 40.2 | – | –
13 | UACCUGAGGCAAAGCCUUAGGUAUACAUGAGGAUCACCCAUGUAGGAUAUGGUAGGCUUUGCUUACCAGAAGGACAUGUUAAUU | 19.8 | 63.8 | – | –
14 | UACGGACAUGAGGAUCACCCAUGUGAGGAUAUCGGUACCGAUAGCAUAAUAUACUCGGCGAGAAGGCACAGCGU | 30 | 31.8 | – | –
15 | UACUUACGAGGAUAUCGAUUGUGGUACAUGAGGAUCACCCAUGUAUGUGAUAUUGUAUUUCGAGAAGGCGUUCAGU | 25.8 | 21.7 | – | –
16 | UAGAAGUCAGGAUAUCCUGCUCGUCACUUGCGUGAUGAGUAGGAGAAGGGACAUGAGGAUCACCCAUGUAAAGU | 56.5 | 63.9 | – | –
17 | UAGAAGUCAGGAUAUGCAUGGCGGGACUUGCGUCGUGGCGUGCAGAAGGGACAUGAGGAUCACCCAUGUAAAGU | 51.5 | 55.5 | – | –
18 | UAGAGAGGAAGCGAGGAUAUCGUGUGAGGAACAUGAGGAUCACCCAUGUGUGAUGUUGAGAGAGACGAGAAGGCGCAGGAAAUUA | – | – | 205 | 72.6
19 | UAGAUCAAUACAGGAUAUGGUGACGCACAUGAGGAUCACCCAUGUCCGCAGCGUGCUCAGCACGCCCAGAAGGGUAUUGAUUCG | – | – | 786 | 80.1
20 | UAGAUGGGAGGAUAUGCGUAGAUACGGAUUCGUGUAGUGCUACAUGAGGAUCACCCAUGUAGAAGGCCCGUCUU | 15.2 | 18.3 | – | –
21 | UAGAUUUAUGUAGGAUAUACAUUUUGUACGUAUGUAGAAGGACAUGAGGAUCACCCAUGUAAAUAAAUAUUAAAUAUCAUAAUU | 50.5 | 32.4 | – | –
22 | UAGCGGUAGGGAGGAUAUGCGAAAGGAAGGCCCGCAGAAGGCCUUACAUGAGGAUCACCCAUGUAGGAUGCCUGGGUGGUGCCC | 14.5 | 26.4 | – | –
23 | UAGCUUGACGCAGGAUAUCCAAGGCUGAAAUGAGGAGAAGGGCGCCAAACAUGAGGAUCACCCAUGUAUUAUGCAGGGUCCUCA | 362 | 180 | – | –
24 | UAGGACUACGUAGGAUAUGUAGUAGAUUACUACAUGAGGAUCACCCAUGUAAGCAUGUUAUUAGGACAGAAGGACGUGGUAAAU | – | – | 30.4 | 11.1
25 | UAGUUACAUGAGGAUCACCCAUGUGAGGAUAUGAGUCAGUCACGGUGACGUGGCUGACUCAGAAGGCACUAUGG | 198 | 154 | – | –
26 | UAUAAAAUUAUAGGAUAUCGAUAUCAAAGAUAUCGAGAAGGGUGAAUAUAAUAUUAUCUGUACAUGAGGAUCACCCAUGUUUAU | – | – | 276 | 87.2
27 | UAUAUAUAGUAAGGAUAUGUAAUUAUUUUAUAAACAGAAGGUACUGACAUGAGGAUCACCCAUGUUUUAGUGUGGGCAUGUAGA | 87.7 | 139 | – | –
28 | UAUAUAUAGUAAGGAUAUGUAAUUUUUUUAUAAACAGAAGGUACUGACAUGAGGAUCACCCAUGUUUUAGUGUGGGCAUGUAGA | 107 | 169 | – | –

Row | Sequence | apparent Kd [1] [nM] | apparent Kd [2] [nM] | apparent Kd [3] [nM] | apparent Kd [4] [nM]
29 | UAUAUAUAGUAAGGAUAUGUAUAUAUUUUAGAAACAGAAGGUACUGACAUGAGGAUCACCCAUGUUUUAGUGUGGGCAUGUAGA | 69.2 | 89.7 | – | –
30 | UAUAUAUAGUAAGGAUAUGUAUUAAUAUUAUAAACAGAAGGUACUGACAUGAGGAUCACCCAUGUUUUAGUGUGGGCAUGUAGA | 87.6 | 128 | – | –
31 | UAUAUAUAGUAAGGAUAUGUAUUUAAUUUAUAAACAGAAGGUACUGACAUGAGGAUCACCCAUGUUUUAGUGUGGGCAUGUAGA | 97.9 | 147 | – | –
32 | UAUAUAUAGUAAGGAUAUGUAUUUAUUUAAUAAACAGAAGGUACUGACAUGAGGAUCACCCAUGUUUUAGUGUGGGCAUGUAGA | 79.7 | 149 | – | –
33 | UAUAUAUAGUAAGGAUAUGUAUUUCUUUUAUAAACAGAAGGUACUGACAUGAGGAUCACCCAUGUUUUAGUGUGGGCAUGUAGA | 81.2 | 116 | – | –
34 | UAUCAUUACACGAAGGAUAUCGAUAAUUGAACAUGAGGAUCACCCAUGUGAUAUAUUUUACAGUUCGAGAAGGUCGAGGGUGAAG | – | – | 35.6 | 18
35 | UAUGAAUAGCAAGGAUAUUGAUAACAUGAGGAUCACCCAUGUAAUUGAUCGAGUUAGAUCAGUUACAAGAAGGUGCAAUUGAUU | – | – | 53 | 557
36 | UAUUAGUGAGGAUAUGAGUCGUAGAACAAUAGUACUACGUCUCAGAAGGUACAUGAGGAUCACCCAUGUUCCUC | 19 | 22.8 | – | –
37 | UAUUAUCACGAAGGAUAUGCUUACAUGAGGAUCACCCAUGUAUGUAUAUUGAUCCAGAGUUUUGAGCAGAAGGUCGUGAGUAAA | 41.8 | 250 | – | –
38 | UAUUCAUACGAAGGAUAUGGUUACAUGAGGAUCACCCAUGUAUGUAUAUUGAUCUAGUUAUUUAACCAGAAGGUCGGGUGUAAA | 57.3 | 91.3 | – | –
39 | UAUUCUAGAUAGGAUAUACUUUAUUUUUUUUUCGUAGAAGGAUCUACAUGAGGAUCACCCAUGUUAACAGCAGU | 55.5 | 50.8 | – | –
40 | UAUUUAAUCAUAGGAUAUAGUGUGAAAUUUGGACUAGAAGGAUGUAACAUGAGGAUCACCCAUGUGGUAAGUGGGACACAUUGA | – | – | 107 | 130
41 | UAUUUAUAAUAUUUUAACAUGAGGAUCACCCAUGUCGCUAGACAGGAUAUAUUUUAUUUUUUUAAGUAGAAGGGUCAUAUAUUU | – | – | 84 | 103
42 | UAUUUAUAGCAAGGAUAUGAUUAUUAUUAUUUAUCAGAAGGUGCACAUGAGGAUCACCCAUGUUUUAUAAUUUGUAAUUUAAUU | 55.6 | 21.8 | – | –
43 | UCAAGUAUGUAGGAUAUGAUGUGAUUUUACAUAUCAGAAGGACGUACAUGAGGAUCACCCAUGUAACUUGCAUG | 112 | 42.2 | – | –
44 | UCAAUUGCGUAGGAUAUACGGGCGCAGGCUAGAGUAGAAGGACGCACAUGAGGAUCACCCAUGUGGGUACCGAU | 17.7 | 114 | – | –
45 | UCACGGGACUGAGGAUAUACAUGAAUUAUUUUUGUAGAAGGCAGAAUGUUAGAUUAUUCACUAUACAUGAGGAUCACCCAUGUU | 25.3 | 18.2 | – | –
46 | UCAUAUAAACAAGGAUAUCAAUUAUUUACACAUCCUACAUGAGGAUCACCCAUGUUUUAAUAUUUUGAGAAGGUGUAAUGUCGG | – | – | 24 | 29.9
47 | UCAUAUAUACAAGGAUAUCAAUGAUUUAUAGAUCCUACAUGAGGAUCACCCAUGUUUUUAUAUUUUGAGAAGGUGUAAUGUCUU | – | – | 218 | 254
48 | UCAUAUUUACAAGGAUAUCAAUAUAAUAUAAUACCAACAUGAGGAUCACCCAUGUAUUAGCGUAAUGAGAAGGUGUAUUGUCGG | – | – | 51.2 | 41.4
49 | UCAUCAACGGGCGGGUCGGUUGGACAUGAGGAUCACCCAUGUAGAAGGACCGGUGGGCUCCGGCGGUAGGAUAUACAUUUGGUG | 8.14 | 13.3 | – | –
50 | UCAUGGUAGCAGGAUAUGCUUGUUUUUUUUUUUGCAGAAGGGCUUACAUGAGGAUCACCCAUGUGAGAGGUCUA | 14.5 | 21.6 | – | –
51 | UCAUGUUUAGAGGAUAUGAUUACUUUUGAGUAAUCAGAAGGCUAGACAUGAGGAUCACCCAUGUCAUAACAUGA | 90 | 112 | – | –
52 | UCAUUUAUCACAGGAUAUAUUAGUAUACAGUUGUUUGGUUAUUACAUAUUAAUAGAAGGGUGGAACAUGAGGAUCACCCAUGUA | – | – | 616 | 282
53 | UCAUUUAUUACAGGAUAUGUUAGUAUACAGUUGUUUGGUUAUUACAUAAUAACAGAAGGGUAGAACAUGAGGAUCACCCAUGUA | – | – | 244 | 113
54 | UCCAGGUAAGGAUAUGGGCUGGACACCGGGUACGGCCAGCACCAGAAGGUACAUGAGGAUCACCCAUGUGUUCC | 54.5 | 274 | – | –
55 | UCCCUGUGAGGAUAUCUCGUUCCGGUGAAAUUAGCUAGAUGGGAGAAGGCACAUGAGGAUCACCCAUGUGACGA | 22 | 26.6 | – | –
